Measured values published in ChEMBL document CHEMBL1151863, “Discovery of thioether-bridged cyclic pentapeptides binding to Grb2-SH2 domain with high affinity” (Bioorg Med Chem Lett, 2009).
Numbered stars: 1 amine (or outer) side, 2 acyl side, 3 side chain; on linkers, the order of the positions; unused ones are H or OH. Bridge positions count the residues as written; N and C are the ends. Square brackets hold non-standard residues; d marks the D form. Peptide text beside a SMILES is read from it. pY = N[C@@H](Cc1ccc(OP(=O)(O)O)cc1)C(=O)O; X1 = O=C(C1(N[*:1])CCCNC1)[*:2]

Biological target: Growth factor receptor-bound protein 2 (Homo sapiens, UniProt P62993)
Assay: Binding affinity to GST-tagged recombinant Grb2 SH2 domain by Biacore assay
Procedure, shortened: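 Surface plasmon resonance (Biacore) binding to the Grb2-SH2 domain, reported as Kd. Values are means of two experiments, with standard deviation given.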

Chain of Growth factor receptor-bound protein 2 (P62993 whole entry, the tested form may be a part): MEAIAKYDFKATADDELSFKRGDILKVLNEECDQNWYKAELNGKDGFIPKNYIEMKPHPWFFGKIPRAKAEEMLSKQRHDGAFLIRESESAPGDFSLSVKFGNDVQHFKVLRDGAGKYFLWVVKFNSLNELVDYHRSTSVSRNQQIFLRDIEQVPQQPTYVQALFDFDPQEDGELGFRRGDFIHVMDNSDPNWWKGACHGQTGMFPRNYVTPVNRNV

| SMILES | Kd |
| --- | --- |
| CC(C)[C@@H]1NC(=O)[C@H](CC(N)=O)NC(=O)C2(CCCNC2)NC(=O)[C@H](Cc2ccc(OP(=O)(O)O)cc2)NC(=O)CSC[C@@H](C(N)=O)NC1=O (some centres not stated) ({CH2CO}-[pY][X1]NVC-NH2; thioether N-5) | 0.359 µM |
| NC(=O)C[C@H]1NC(=O)C2(CCCCC2)NC(=O)[C@@H](Cc2ccc(OP(=O)(O)O)cc2)NC(=O)C[S@@+]([O-])C[C@H](C(N)=O)NC(=O)[C@@H](Cc2ccc3ccccc3c2)NC1=O (single isomer, unassigned) | 4.8 µM |
